# According to ChEMBL document CHEMBL4325889, “Natural products hybrids: 3,5,4'-Trimethoxystilbene-5,6,7-trimethoxyflavone chimeric analogs as potential cytotoxic agents against diverse human cancer cells” (Eur J Med Chem, 2019):
# How the values were obtained:
# Format in all cases: functional
# UACC-257 = assay: Growth inhibition of human UACC257 cells at 10 uM after 48 hrs by SRB assay relative to control; details: UACC-257, 48 h, read-out: GI
# Outline: (§1)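 NCI screen against its human cancer cell line panel by the standard NCI protocol, SRB protein stain. Single dose of 10 μM. Percent growth inhibition versus control; values above 100% mean the cell population fell below the starting number. Each value is the mean of duplicates.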
# ACHN = assay: Growth inhibition of human ACHN cells at 10 uM after 48 hrs by SRB assay relative to control; details: read-out: GI
# Outline: (§2)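 Screened at the National Cancer Institute by the standard NCI protocol using the sulforhodamine B assay, which measures cellular protein. Single dose of 10 µM. Result is percent growth inhibition; values above 100% mean cell number fell below the initial population. Values are the average of duplicates.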
# SR = assay: Growth inhibition of human SR cells at 10 uM after 48 hrs by SRB assay relative to control; details: read-out: GI; outline: as §1
# NCI-H23 = assay: Growth inhibition of human NCI-H23 cells at 10 uM after 48 hrs by SRB assay relative to control; details: NCI-H23, 48 h, read-out: GI; outline: as §2
# A549 = assay: Growth inhibition of human A549 cells at 10 uM after 48 hrs by SRB assay relative to control; details: A549, 48 h, read-out: GI; outline: as §2
# UO-31 = assay: Growth inhibition of human UO31 cells at 10 uM after 48 hrs by SRB assay relative to control; details: UO-31, 48 h, read-out: GI; outline: as §1
# MCF7 = assay: Growth inhibition of human MCF7 cells at 10 uM after 48 hrs by SRB assay relative to control; details: MCF7, 48 h, read-out: GI; outline: as §2
# SNB-75 = assay: Growth inhibition of human SNB75 cells at 10 uM after 48 hrs by SRB assay relative to control; details: SNB-75, 48 h, read-out: GI; outline: as §1
# SF-295 = assay: Growth inhibition of human SF295 cells at 10 uM after 48 hrs by SRB assay relative to control; details: SF-295, 48 h, read-out: GI; outline: as §2
# CCRF-CEM = assay: Growth inhibition of human CCRF-CEM cells at 10 uM after 48 hrs by SRB assay relative to control; details: read-out: GI; outline: as §2
# Malme-3M = assay: Growth inhibition of human MALME-3M cells at 10 uM after 48 hrs by SRB assay relative to control; details: read-out: GI; outline: as §2
# HCT-15 = assay: Growth inhibition of human HCT15 cells at 10 uM after 48 hrs by SRB assay relative to control; details: HCT-15, 48 h, read-out: GI; outline: as §2
# Hs-578T = assay: Growth inhibition of human Hs 578T cells at 10 uM after 48 hrs by SRB assay relative to control; details: read-out: GI; outline: as §2
# SN12C = assay: Growth inhibition of human SN12C cells at 10 uM after 48 hrs by SRB assay relative to control; details: read-out: GI; outline: as §2
# HT-29 = assay: Growth inhibition of human HT-29 cells at 10 uM after 48 hrs by SRB assay relative to control; details: HT-29, 48 h, read-out: GI; outline: as §2
# NCI-H322M = assay: Growth inhibition of human NCI-H322M cells at 10 uM after 48 hrs by SRB assay relative to control; details: read-out: GI; outline: as §2
# CAKI-1 = assay: Growth inhibition of human Caki1 cells at 10 uM after 48 hrs by SRB assay relative to control; details: CAKI-1, 48 h, read-out: GI; outline: as §2
# TK-10 = assay: Growth inhibition of human TK10 cells at 10 uM after 48 hrs by SRB assay relative to control; details: TK-10, 48 h, read-out: GI; outline: as §1
# NCI-H522 = assay: Growth inhibition of human NCI-H522 cells at 10 uM after 48 hrs by SRB assay relative to control; details: NCI-H522, 48 h, read-out: GI; outline: as §2
# HOP-92 = assay: Growth inhibition of human HOP92 cells at 10 uM after 48 hrs by SRB assay relative to control; details: HOP-92, 48 h, read-out: GI; outline: as §2
# NCI-H460 = assay: Growth inhibition of human NCI-H460 cells at 10 uM after 48 hrs by SRB assay relative to control; details: NCI-H460, 48 h, read-out: GI; outline: as §2
# MDA-MB-468 = assay: Growth inhibition of human MDA-MB-468 cells at 10 uM after 48 hrs by SRB assay relative to control; details: MDA-MB-468, 48 h, read-out: GI; outline: as §2
# SK-MEL-2 = assay: Growth inhibition of human SK-MEL-2 cells at 10 uM after 48 hrs by SRB assay relative to control; details: SK-MEL-2, 48 h, read-out: GI; outline: as §2
# HOP-62 = assay: Growth inhibition of human HOP62 cells at 10 uM after 48 hrs by SRB assay relative to control; details: HOP-62, 48 h, read-out: GI; outline: as §2
# COLO 205 = assay: Growth inhibition of human COLO205 cells at 10 uM after 48 hrs by SRB assay relative to control; details: COLO 205, 48 h, read-out: GI; outline: as §2
# LOX IMVI = assay: Growth inhibition of human LOXIMVI cells at 10 uM after 48 hrs by SRB assay relative to control; details: read-out: GI; outline: as §2
# MOLT-4 = assay: Growth inhibition of human MOLT4 cells at 10 uM after 48 hrs by SRB assay relative to control; details: MOLT-4, 48 h, read-out: GI; outline: as §2
# RPMI-8226 = assay: Growth inhibition of human RPMI8226 cells at 10 uM after 48 hrs by SRB assay relative to control; details: RPMI-8226, 48 h, read-out: GI; outline: as §2
# 786-0 = assay: Growth inhibition of human 786-0 cells at 10 uM after 48 hrs by SRB assay relative to control; details: 786-0, 48 h, read-out: GI; outline: as §2
# OVCAR-4 = assay: Growth inhibition of human OVCAR4 cells at 10 uM after 48 hrs by SRB assay relative to control; details: OVCAR-4, 48 h, read-out: GI; outline: as §2
# KM12 = assay: Growth inhibition of human KM12 cells at 10 uM after 48 hrs by SRB assay relative to control; details: KM12, 48 h, read-out: GI; outline: as §2
# SW-620 = assay: Growth inhibition of human SW620 cells at 10 uM after 48 hrs by SRB assay relative to control; details: SW-620, 48 h, read-out: GI; outline: as §1
# IGROV-1 = assay: Growth inhibition of human IGROV1 cells at 10 uM after 48 hrs by SRB assay relative to control; details: IGROV-1, 48 h, read-out: GI; outline: as §2
# SK-MEL-28 = assay: Growth inhibition of human SK-MEL-28 cells at 10 uM after 48 hrs by SRB assay relative to control; details: SK-MEL-28, 48 h, read-out: GI; outline: as §2
# SF-539 = assay: Growth inhibition of human SF539 cells at 10 uM after 48 hrs by SRB assay relative to control; details: SF-539, 48 h, read-out: GI; outline: as §2
# U-251 = assay: Growth inhibition of human U251 cells at 10 uM after 48 hrs by SRB assay relative to control; details: U-251, 48 h, read-out: GI; outline: as §1
compound,measurement,setting,value
COc1cc2oc(-c3cccc(C(=O)Nc4ccccc4)c3)cc(=O)c2c(O)c1OC,inhibition of growth at 10 µM,UACC-257,15.7%
same,inhibition of growth at 10 µM,ACHN,42%
same,inhibition of growth at 10 µM,SR,4.29%
same,inhibition of growth at 10 µM,NCI-H23,13.1%
same,inhibition of growth at 10 µM,A549,39.7%
same,inhibition of growth at 10 µM,UO-31,40.3%
same,inhibition of growth at 10 µM,MCF7,21.9%
same,inhibition of growth at 10 µM,SNB-75,78.2%
same,inhibition of growth at 10 µM,SF-295,30%
same,inhibition of growth at 10 µM,CCRF-CEM,-0.19%
same,inhibition of growth at 10 µM,Malme-3M,35.5%
same,inhibition of growth at 10 µM,HCT-15,7.23%
same,inhibition of growth at 10 µM,Hs-578T,88.9%
same,inhibition of growth at 10 µM,SN12C,25.2%
same,inhibition of growth at 10 µM,HT-29,45.9%
same,inhibition of growth at 10 µM,NCI-H322M,33.6%
same,inhibition of growth at 10 µM,CAKI-1,51.1%
same,inhibition of growth at 10 µM,TK-10,39.2%
same,inhibition of growth at 10 µM,NCI-H522,8.74%
same,inhibition of growth at 10 µM,HOP-92,94.7%
same,inhibition of growth at 10 µM,NCI-H460,66.3%
same,inhibition of growth at 10 µM,MDA-MB-468,30.6%
same,inhibition of growth at 10 µM,SK-MEL-2,35%
same,inhibition of growth at 10 µM,HOP-62,91.1%
same,inhibition of growth at 10 µM,COLO 205,7.73%
same,inhibition of growth at 10 µM,LOX IMVI,11.9%
same,inhibition of growth at 10 µM,MOLT-4,0.26%
same,inhibition of growth at 10 µM,RPMI-8226,16.5%
same,inhibition of growth at 10 µM,786-0,68.5%
same,inhibition of growth at 10 µM,OVCAR-4,120%
same,inhibition of growth at 10 µM,KM12,42.2%
same,inhibition of growth at 10 µM,SW-620,5.67%
same,inhibition of growth at 10 µM,IGROV-1,14.6%
same,inhibition of growth at 10 µM,SK-MEL-28,12.6%
same,inhibition of growth at 10 µM,SF-539,80.6%
same,inhibition of growth at 10 µM,U-251,63.1%
